Values joined by “and” are separate entries in the source; they are usually repeats but may differ in a detail not shown here. Equal values may be shown once.
Tests used:
C6 [1] = assay: Weight change of C6 glioma tumor cells in mice at 100 mg/kg peroral dose, days 1-15 administration; assay type: functional, organism-based; parameters: dose 100 mg/kg; conditions: Mus musculus
Outline: (§1)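 Tumor-bearing nude mice (NCr nu/nu, 18–22 g, 6–8 per group) were implanted in the right axilla with tumor fragments on day 0 and dosed by average cage weight. Vehicle was 50 mM sodium lactate pH 4.0, or 0.5% methyl cellulose suspension; cisplatin was given in saline. Host body weight change is given as the maximum treatment-related weight loss.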

HT-29 [2] = assay: Difference in days for treated (T) and control (C) HT-29 cell tumors to reach 750 mg in mice at 200 mg/kg ip dose, days 15-29 administration; assay type: functional, Mus musculus; conditions: route intraperitoneal
Outline: (§2)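 Nude mice (NCr nu/nu), 18–22 g, 6–8 per group, randomized and implanted with serially passaged tumor fragments in the right axilla on day 0. Dosed by average cage weight. Vehicle was 50 mM sodium lactate buffer, pH 4.0, or a 0.5% methyl cellulose suspension for one compound. Cisplatin was given in saline. T − C is the difference in days for treated and control tumors to reach 750 mg.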

C6 [3] = assay: C6 glioma cell growth in soft agar with discontinued treatment; assay type: functional, cell-based; conditions: Rattus norvegicus
Outline: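 C6 rat glioma cells (F10 Ham's, 15% horse serum, 2.5% fetal calf serum) exposed to a range of concentrations for 3 days, washed free of inhibitor, plated in drug-free soft agar. Colonies stained and counted after two weeks. IC50; mean of two experiments, each in duplicate.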

[4] = biological target: T1, Platelet-derived growth factor receptor (Mus musculus, UniProt P05622+P26618); assay: (§3) Inhibition of Platelet-derived growth factor receptor autophosphorylation in NIH3T3 cells; assay type: functional, cell-based
Outline: (§4)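 Serum-starved 24 h (C6 rat glioma; PDGF-B-transfected NIH3T3), incubated 2 h with a range of concentrations, then stimulated 5 min with 25 ng/mL PDGF-BB. Lysates or immunoprecipitates Western blotted with antiphosphotyrosine antibody, ECL detection. IC50.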

Mus musculus [5] = assay: Net reduction in tumor burden between the first and last treatments of PDGF-transfected fibroblast cells in mice at 100 mg/kg intraperitoneal dose, days 1-15 administration
[6] = biological target: T2, Platelet-derived growth factor receptor beta (Mus musculus, UniProt P05622); assay: Inhibitory concentration was evaluated against Platelet-derived growth factor receptor beta (PDGFr) tyrosine kinase
[7] = biological target: T1, Platelet-derived growth factor receptor; assay: as §3; assay type: functional, cell-based; outline: as §4; remark: listed apart in the source
[8] = biological target: Proto-oncogene tyrosine-protein kinase Src (Gallus gallus, UniProt P00523); assay: Inhibition of avian c-Src tyrosine kinase
C6 [9] = assay: C6 glioma cell growth in soft agar with continuous treatment; assay type: functional, cell-based; conditions: Rattus norvegicus
Outline: (§5)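 C6 rat glioma cells (F10 Ham's with 15% horse serum, 2.5% fetal calf serum) exposed 3 days to a concentration series, then plated in soft agar with compound still present at the same concentration; colonies stained and counted after two weeks. IC50; mean of two experiments, each in duplicate.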

HT-29 [10] = assay: Net reduction in tumor burden between first and last treatments of HT-29 cell tumors in mice at 200 mg/kg ip dose, days 15-29 administration; assay type: functional, Mus musculus; conditions: route intraperitoneal
Outline: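 NCr nu/nu nude mice (18–22 g, 6–8 per group, randomized) had tumor fragments, kept by serial passage in nude mice, implanted in the right axilla on day 0. Mice were dosed by average cage weight on the listed days, over a range from toxic to ineffective doses. Vehicle was 50 mM sodium lactate pH 4.0 or 0.5% methyl cellulose suspension. Net log cell kill was taken between first and last treatments.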

COLO 205 [11] = assay: Weight change of COLO 205 cell tumors in mice at 200 mg/kg ip dose, days 14-28 administration; assay type: functional, Mus musculus; conditions: route intraperitoneal; outline: as §1
[12] = biological target: T2, Platelet-derived growth factor receptor beta; assay: Inhibition of Platelet-derived growth factor receptor (PDGFr)
Outline: (§6)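 Recombinant kinases (PDGFr-β, FGFr-1, c-Src), enzyme inhibition IC50. Mean of at least two separate determinations, each done in triplicate; replicate values typically varied under 30%.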

C6 [13] = assay: Difference in days for treated (T) and control (C) C6 glioma cell tumors to reach 750 mg in mice at 100 mg/kg peroral dose, days 1-15 administration; assay type: functional, Mus musculus; conditions: route oral; outline: as §2
C6 [14] = assay: C6 cell growth in soft agar with continuous treatment; assay type: functional, cell-based, Rattus norvegicus; conditions: Rattus norvegicus, C6; outline: as §5
NIH3T3 = assay: Inhibition of NIH3T3 proliferation by sulforhodamine B assay; assay type: functional, cell-based, Mus musculus; conditions: nih3t3
[15] = biological target: Proto-oncogene tyrosine-protein kinase Src (Homo sapiens, UniProt P12931); assay: Inhibition of c-Src tyrosine kinase; outline: as §6
C6 [16] = assay: (§7) Inhibition of C6 cell proliferation in sulforhodamine B assay; assay type: functional, cell-based; conditions: Rattus norvegicus
Outline: (§8)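 C6 rat glioma cells (F10 Ham's, 15% horse serum, 2.5% fetal calf serum) seeded and allowed 24 h to attach, then given serial 2-fold compound dilutions; 4 d at 37 °C, 5% CO2; growth read by sulforhodamine B staining. IC50; mean of two experiments, each in triplicate.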

COLO 205 [17] = assay: Difference in days for treated (T) and control (C) COLO 205 cell tumors to reach 750 mg in mice at 200 mg/kg ip dose, days 14-28 administration; assay type: functional, Mus musculus; conditions: route intraperitoneal; outline: as §2
C6 [18] = assay: C6 cell growth in soft agar with discontinued treatment; assay type: functional, cell-based, Rattus norvegicus; conditions: Rattus norvegicus, C6
Outline: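 C6 rat glioma cells given 3-day exposure to a concentration series, then washed free of inhibitor and plated in drug-free soft agar; colonies stained and counted after two weeks. IC50; mean of two experiments, each in duplicate.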

Mus musculus [19] = assay: Difference in days for treated (T) and control (C) PDGF-transfected mouse fibroblast tumors to reach 750 mg in mice at 100 mg/kg peroral dose, days 1-15 administration; assay type: functional; conditions: route intraperitoneal, in the assay text read “intraperitoneal” for “peroral”; outline: as §2
SK-OV-3 [20] = assay: Difference in days for treated (T) and control (C) SKOV-3 cell tumors to reach 750 mg in mice at 200 mg/kg ip dose, days 20-34 administration; assay type: functional; conditions: route intraperitoneal; outline: as §2
[21] = biological target: T3, Platelet-derived growth factor receptor (PDGFr) (Rattus norvegicus, UniProt P20786+Q05030); assay: Inhibition of Platelet-derived growth factor receptor autophosphorylation in C6 cells; assay type: functional, cell-based; outline: as §4
[22] = biological target: Epidermal growth factor receptor (Homo sapiens, UniProt P00533); assay: Inhibitory concentration was evaluated against epidermal growth factor receptor (EGFr) tyrosine kinase
HT-29 [23] = assay: Weight change of HT-29 cell tumors in mice at 200 mg/kg ip dose, days 15-29 administration; assay type: functional, Mus musculus; conditions: route intraperitoneal; outline: as §1
[24] = biological target: T3, Platelet-derived growth factor receptor (PDGFr); assay: Inhibition of PDGF-induced autophosphorylation of PDGF-R in C6 cells
C6 [25] = assay: as §7; assay type: functional, cell-based, Rattus norvegicus; conditions: Rattus norvegicus, C6; outline: as §8
SK-OV-3 [26] = assay: Weight change of SK-OV-3 cell tumors in mice at 200 mg/kg peroral dose, days 20-34 administration; assay type: functional; conditions: route intraperitoneal, in the assay text read “intraperitoneal” for “peroral”

T2 sequence (P05622 whole entry): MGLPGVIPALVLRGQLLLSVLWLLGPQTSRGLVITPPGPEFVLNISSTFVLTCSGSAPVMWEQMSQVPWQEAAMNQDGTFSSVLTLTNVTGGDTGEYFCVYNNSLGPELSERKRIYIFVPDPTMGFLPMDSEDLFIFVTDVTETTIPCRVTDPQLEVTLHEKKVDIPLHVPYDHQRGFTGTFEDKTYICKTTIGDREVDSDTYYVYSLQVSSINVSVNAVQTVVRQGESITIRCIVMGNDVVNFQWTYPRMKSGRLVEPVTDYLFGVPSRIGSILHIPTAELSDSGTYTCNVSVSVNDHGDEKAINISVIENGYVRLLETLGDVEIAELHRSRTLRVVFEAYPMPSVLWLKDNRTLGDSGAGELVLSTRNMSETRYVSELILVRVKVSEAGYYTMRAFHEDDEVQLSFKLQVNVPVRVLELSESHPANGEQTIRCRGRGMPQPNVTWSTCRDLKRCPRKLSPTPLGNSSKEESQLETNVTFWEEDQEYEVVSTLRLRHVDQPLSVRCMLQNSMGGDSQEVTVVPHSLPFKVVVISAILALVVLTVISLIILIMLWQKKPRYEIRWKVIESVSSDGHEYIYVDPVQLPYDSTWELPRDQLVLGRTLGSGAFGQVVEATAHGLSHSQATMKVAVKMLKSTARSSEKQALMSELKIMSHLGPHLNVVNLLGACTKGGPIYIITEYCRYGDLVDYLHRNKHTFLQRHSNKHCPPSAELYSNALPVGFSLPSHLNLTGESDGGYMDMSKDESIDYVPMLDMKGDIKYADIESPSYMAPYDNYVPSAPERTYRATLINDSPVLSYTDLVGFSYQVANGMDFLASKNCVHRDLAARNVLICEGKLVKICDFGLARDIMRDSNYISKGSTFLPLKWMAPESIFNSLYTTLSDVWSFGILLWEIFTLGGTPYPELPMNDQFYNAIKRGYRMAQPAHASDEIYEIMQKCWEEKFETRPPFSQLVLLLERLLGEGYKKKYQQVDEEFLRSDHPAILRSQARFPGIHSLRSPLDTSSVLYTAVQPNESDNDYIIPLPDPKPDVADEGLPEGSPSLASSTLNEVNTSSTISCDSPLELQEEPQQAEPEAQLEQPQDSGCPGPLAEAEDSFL
Chain of Epidermal growth factor receptor (P00533 whole entry): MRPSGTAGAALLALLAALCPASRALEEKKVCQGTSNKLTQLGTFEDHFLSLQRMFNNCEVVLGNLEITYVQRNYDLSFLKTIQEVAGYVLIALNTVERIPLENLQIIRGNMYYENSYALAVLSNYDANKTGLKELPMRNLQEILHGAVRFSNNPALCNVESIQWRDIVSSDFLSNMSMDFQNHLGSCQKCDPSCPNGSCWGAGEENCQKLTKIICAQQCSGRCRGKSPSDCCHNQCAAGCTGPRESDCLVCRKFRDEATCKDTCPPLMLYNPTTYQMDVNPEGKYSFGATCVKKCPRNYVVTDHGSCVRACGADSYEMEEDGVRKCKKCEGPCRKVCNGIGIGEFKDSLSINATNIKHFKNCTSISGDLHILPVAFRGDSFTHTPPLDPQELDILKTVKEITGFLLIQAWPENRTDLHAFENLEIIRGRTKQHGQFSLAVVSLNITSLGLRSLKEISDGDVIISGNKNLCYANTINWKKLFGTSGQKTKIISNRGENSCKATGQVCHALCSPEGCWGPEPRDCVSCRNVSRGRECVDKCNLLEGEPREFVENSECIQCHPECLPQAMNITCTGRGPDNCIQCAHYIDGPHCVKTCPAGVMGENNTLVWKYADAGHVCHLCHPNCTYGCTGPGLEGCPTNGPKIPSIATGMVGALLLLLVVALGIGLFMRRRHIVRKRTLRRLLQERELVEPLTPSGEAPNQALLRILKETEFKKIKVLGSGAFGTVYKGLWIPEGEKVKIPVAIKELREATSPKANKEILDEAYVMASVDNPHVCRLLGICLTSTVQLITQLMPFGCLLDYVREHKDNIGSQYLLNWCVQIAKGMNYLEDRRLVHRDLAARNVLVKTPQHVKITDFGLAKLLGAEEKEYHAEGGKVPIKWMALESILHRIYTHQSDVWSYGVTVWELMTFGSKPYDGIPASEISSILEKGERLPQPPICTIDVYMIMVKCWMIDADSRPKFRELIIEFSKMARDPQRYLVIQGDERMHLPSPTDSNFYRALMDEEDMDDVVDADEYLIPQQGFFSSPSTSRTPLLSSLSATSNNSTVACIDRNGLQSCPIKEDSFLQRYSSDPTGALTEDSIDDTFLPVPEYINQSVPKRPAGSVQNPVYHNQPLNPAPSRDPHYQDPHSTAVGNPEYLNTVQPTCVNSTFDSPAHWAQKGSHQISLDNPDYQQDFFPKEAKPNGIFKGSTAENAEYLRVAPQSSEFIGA
Chain of Proto-oncogene tyrosine-protein kinase Src (Homo sapiens, UniProt P12931) (P12931 2-536 limits assumed): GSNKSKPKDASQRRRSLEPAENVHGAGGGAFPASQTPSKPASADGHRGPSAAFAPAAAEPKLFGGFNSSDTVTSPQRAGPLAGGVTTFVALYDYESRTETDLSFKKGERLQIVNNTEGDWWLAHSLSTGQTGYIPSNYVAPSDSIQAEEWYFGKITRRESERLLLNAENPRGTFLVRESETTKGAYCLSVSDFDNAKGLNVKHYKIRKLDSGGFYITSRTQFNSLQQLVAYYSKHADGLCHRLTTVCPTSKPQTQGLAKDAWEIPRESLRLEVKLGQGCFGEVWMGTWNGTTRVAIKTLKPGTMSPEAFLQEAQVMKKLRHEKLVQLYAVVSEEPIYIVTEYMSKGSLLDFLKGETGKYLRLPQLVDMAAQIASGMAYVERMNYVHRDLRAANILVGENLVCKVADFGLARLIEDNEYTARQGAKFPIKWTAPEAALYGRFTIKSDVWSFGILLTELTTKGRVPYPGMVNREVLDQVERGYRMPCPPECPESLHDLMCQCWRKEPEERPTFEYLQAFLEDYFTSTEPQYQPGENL

SMILES: Cn1c(=O)c(-c2c(Cl)cccc2Cl)cc2cnc(Nc3ccccc3)nc21
- Weight change (C6 [1]): Weight gain
- T-C (HT-29 [2]): 1.1 days
- IC50 (C6 [3]): 2900 nM
- IC50 [4]: 20 nM
- Net cell kill (Mus musculus [5]): -2.1 log10
- IC50 [6]: 400 nM
- IC50 [7]: 20 nM
- IC50 [8]: 20 nM
- IC50 (C6 [9]): 1100 nM
- Net cell kill (HT-29 [10]): -0.5 log10
- Weight change (COLO 205 [11]): -2 g
- IC50 [12]: 400 nM
- T-C (C6 [13]): -1.1 days
- IC50 (C6 [14]): 1100 nM
- IC50 (NIH3T3): 105 nM and 410 nM
- IC50 [15]: 17 nM
- IC50 (C6 [16]): 1800 nM
- T-C (COLO 205 [17]): -3.2 days
- IC50 (C6 [18]): 2900 nM
- T-C (Mus musculus [19]): 1.7 days
- T-C (SK-OV-3 [20]): -0.4 days
- IC50 [21]: 38 nM
- IC50 [22]: 260 nM
- Weight change (HT-29 [23]): -2 g
- IC50 [24]: 38 nM
- IC50 (C6 [25]): 1800 nM
- Weight change (SK-OV-3 [26]): -2 g

Source: ChEMBL document CHEMBL1131066, “2-Substituted aminopyrido[2,3-d]pyrimidin-7(8H)-ones. structure-activity relationships against selected tyrosine kinases and in vitro and in vivo anticancer activity” (J Med Chem, 1998)
